Test results taken from ChEMBL document CHEMBL4823330, “Piperazinyl Bicyclic Derivatives as Selective Ligands of the α2δ-1 Subunit of Voltage-Gated Calcium Channels” (ACS Med Chem Lett, 2021).
Calls of active or inactive are those of the source. No cut-off for these calls is given here.

Assays:
[1] = biological target: T1, Voltage-dependent calcium channel subunit alpha-2/delta-1 (Homo sapiens, UniProt P54289); assay: Displacement of [3H]-gabapentin from human Cav alpha2delta1 expressed in CHO-K1 cell membranes incubated for 60 mins by scintillation counting method; set-up: species or system Membrane
T1 sequence (P54289 25-956 limits assumed): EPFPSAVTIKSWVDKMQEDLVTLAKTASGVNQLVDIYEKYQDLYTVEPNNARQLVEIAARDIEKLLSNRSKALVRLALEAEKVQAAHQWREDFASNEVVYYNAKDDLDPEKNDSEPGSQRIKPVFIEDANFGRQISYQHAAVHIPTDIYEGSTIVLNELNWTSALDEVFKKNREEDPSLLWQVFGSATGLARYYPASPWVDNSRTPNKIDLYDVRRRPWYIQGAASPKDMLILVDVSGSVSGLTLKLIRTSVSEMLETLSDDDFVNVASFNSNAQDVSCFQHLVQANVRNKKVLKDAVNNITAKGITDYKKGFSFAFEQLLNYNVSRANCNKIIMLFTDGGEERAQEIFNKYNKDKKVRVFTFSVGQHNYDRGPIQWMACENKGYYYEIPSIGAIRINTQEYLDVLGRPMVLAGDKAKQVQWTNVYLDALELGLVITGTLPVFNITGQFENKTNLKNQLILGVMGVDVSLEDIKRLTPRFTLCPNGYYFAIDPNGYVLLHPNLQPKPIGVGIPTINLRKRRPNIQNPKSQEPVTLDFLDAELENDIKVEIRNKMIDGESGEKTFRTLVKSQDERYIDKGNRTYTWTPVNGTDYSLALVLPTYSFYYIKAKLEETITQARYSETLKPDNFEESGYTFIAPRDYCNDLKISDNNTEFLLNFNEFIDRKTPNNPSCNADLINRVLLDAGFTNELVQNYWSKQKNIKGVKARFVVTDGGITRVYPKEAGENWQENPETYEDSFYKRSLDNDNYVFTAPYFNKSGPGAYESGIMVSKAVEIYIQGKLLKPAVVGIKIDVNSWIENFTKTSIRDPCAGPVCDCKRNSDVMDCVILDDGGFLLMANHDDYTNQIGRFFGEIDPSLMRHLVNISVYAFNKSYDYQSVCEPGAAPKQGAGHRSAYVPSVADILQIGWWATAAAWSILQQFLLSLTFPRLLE
T1 sequence (P54289 957-1103 limits assumed): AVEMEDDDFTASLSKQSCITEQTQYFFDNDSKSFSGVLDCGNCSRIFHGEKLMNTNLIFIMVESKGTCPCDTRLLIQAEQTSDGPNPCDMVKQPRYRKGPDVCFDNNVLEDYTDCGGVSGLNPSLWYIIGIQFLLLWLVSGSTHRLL
In short: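 Radioligand binding with [3H]-gabapentin on α2δ-1-enriched membranes from CHO-K1 cells expressing human Cav2.2/β3/α2δ1. Compounds were first screened at 10 μM. Ki was calculated for those giving more than 50% inhibition. Values are mean ± SD of two determinations.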

CYP3A4 = CYP3A4 (Homo sapiens, UniProt P08684); assay: Inhibition of recombinant CYP3A4 (unknown origin) using BFC as substrate at 1 uM measured after 30 mins in presence of NADPH generating system by fluorescence assay relative to control; format: ADME; settings: recombinant CYP3A4, probe BFC
CYP3A4, sequence (P08684 whole entry): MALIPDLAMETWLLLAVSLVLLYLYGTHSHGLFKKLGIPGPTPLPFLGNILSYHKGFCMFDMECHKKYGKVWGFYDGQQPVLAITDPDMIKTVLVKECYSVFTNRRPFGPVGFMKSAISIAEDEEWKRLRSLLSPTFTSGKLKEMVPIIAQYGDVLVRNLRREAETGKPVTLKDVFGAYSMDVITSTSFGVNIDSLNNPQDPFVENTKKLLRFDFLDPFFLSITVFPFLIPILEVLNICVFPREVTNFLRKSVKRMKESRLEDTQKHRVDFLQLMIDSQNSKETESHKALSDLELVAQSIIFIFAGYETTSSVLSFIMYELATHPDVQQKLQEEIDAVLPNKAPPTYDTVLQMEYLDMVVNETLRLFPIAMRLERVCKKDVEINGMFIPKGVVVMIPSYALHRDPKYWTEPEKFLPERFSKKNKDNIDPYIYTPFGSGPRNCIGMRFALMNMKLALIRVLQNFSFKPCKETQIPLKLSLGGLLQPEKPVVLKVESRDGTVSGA
In short: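 Recombinant human CYP3A4 incubated with test compound at 1 μM. 7-Benzyloxy-4-trifluoromethylcoumarin (BFC) was the probe substrate, with fluorescence read-out, reported as percent inhibition.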

[2] = biological target: Sodium-dependent serotonin transporter (Homo sapiens) (UniProt P31645); assay: Binding affinity to serotonin transporter (unknown origin)
Sodium-dependent serotonin transporter (Homo sapiens), sequence (P31645 whole entry, looked up): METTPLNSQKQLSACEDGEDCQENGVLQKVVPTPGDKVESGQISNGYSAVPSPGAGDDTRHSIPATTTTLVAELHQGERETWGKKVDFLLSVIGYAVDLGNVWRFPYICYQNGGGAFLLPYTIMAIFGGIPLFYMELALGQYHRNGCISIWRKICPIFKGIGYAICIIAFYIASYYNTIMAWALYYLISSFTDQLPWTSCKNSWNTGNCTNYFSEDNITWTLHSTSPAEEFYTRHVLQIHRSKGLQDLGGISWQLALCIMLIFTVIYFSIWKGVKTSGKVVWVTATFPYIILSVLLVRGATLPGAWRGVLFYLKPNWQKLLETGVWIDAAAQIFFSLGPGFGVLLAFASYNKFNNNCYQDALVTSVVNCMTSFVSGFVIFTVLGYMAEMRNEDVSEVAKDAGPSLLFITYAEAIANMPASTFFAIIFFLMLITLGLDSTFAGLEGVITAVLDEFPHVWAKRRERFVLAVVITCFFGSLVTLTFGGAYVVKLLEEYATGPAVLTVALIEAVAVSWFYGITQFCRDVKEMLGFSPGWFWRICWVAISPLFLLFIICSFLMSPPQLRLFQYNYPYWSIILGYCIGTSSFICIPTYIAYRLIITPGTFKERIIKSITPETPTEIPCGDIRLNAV

[3] = biological target: Sodium-dependent noradrenaline transporter (Homo sapiens) (UniProt P23975); assay: Binding affinity to norepinephrine transporter (unknown origin)
Sodium-dependent noradrenaline transporter (Homo sapiens), sequence (P23975 whole entry): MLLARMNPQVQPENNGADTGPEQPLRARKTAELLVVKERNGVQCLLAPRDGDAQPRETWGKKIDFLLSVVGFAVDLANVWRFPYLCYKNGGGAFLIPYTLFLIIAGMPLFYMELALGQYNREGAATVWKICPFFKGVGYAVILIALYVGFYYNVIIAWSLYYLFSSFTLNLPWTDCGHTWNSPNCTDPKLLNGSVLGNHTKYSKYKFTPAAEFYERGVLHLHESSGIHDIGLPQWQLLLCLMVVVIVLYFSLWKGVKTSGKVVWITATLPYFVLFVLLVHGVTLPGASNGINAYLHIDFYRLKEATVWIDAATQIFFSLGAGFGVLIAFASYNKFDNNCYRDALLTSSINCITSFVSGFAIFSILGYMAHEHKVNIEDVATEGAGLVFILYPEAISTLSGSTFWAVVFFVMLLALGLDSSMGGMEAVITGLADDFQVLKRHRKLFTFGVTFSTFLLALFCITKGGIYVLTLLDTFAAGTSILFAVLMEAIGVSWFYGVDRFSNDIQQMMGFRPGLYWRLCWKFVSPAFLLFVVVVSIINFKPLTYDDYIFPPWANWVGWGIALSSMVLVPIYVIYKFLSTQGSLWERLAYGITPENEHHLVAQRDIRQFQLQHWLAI

[4] = biological target: Alpha-2A adrenergic receptor (Homo sapiens) (UniProt P08913); assay: Binding affinity to alpha2A receptor (unknown origin)
[5] = biological target: 5-hydroxytryptamine receptor 1A (Homo sapiens) (UniProt P08908); assay: Binding affinity to 5HT1A receptor (unknown origin)
5-hydroxytryptamine receptor 1A (Homo sapiens), sequence (P08908 whole entry): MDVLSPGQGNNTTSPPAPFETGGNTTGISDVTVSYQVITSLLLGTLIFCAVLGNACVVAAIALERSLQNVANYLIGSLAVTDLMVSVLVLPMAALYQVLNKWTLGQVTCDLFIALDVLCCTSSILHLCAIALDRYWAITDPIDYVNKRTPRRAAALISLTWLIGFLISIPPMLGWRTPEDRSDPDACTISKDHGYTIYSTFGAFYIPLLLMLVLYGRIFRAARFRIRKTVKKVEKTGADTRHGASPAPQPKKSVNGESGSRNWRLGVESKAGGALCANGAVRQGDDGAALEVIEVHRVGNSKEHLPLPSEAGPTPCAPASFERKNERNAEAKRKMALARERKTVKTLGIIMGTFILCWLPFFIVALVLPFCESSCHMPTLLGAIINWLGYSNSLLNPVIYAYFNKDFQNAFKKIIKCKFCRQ

[6] = biological target: Alpha-1A adrenergic receptor (Homo sapiens) (UniProt P35348); assay: Binding affinity to alpha1A receptor (unknown origin)
[7] = biological target: Sigma non-opioid intracellular receptor 1 (Homo sapiens) (UniProt Q99720); assay: Binding affinity to sigma 1 receptor (unknown origin)
[8] = biological target: Delta-type opioid receptor (Homo sapiens) (UniProt P41143); assay: Binding affinity to delta opioid receptor (unknown origin)
[9] = biological target: Sodium-dependent dopamine transporter (Homo sapiens) (UniProt Q01959); assay: Binding affinity to dopamine transporter (unknown origin)
[10] = biological target: Kappa-type opioid receptor (Homo sapiens) (UniProt P41145); assay: Binding affinity to kappa opioid receptor (unknown origin)
Kappa-type opioid receptor (Homo sapiens), sequence (P41145 whole entry): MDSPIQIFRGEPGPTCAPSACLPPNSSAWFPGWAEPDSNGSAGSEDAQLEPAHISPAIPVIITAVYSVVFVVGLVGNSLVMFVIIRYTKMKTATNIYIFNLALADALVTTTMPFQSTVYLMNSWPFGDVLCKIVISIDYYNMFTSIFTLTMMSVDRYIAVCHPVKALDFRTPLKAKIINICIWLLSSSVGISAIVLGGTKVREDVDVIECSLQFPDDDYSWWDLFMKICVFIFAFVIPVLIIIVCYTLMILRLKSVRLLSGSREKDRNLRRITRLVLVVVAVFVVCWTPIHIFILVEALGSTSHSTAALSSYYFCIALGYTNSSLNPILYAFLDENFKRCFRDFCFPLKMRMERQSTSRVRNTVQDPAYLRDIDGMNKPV

[11] = biological target: Histamine H1 receptor (Homo sapiens) (UniProt P35367); assay: Binding affinity to histamine H1 receptor (unknown origin)
Histamine H1 receptor (Homo sapiens), sequence (P35367 whole entry): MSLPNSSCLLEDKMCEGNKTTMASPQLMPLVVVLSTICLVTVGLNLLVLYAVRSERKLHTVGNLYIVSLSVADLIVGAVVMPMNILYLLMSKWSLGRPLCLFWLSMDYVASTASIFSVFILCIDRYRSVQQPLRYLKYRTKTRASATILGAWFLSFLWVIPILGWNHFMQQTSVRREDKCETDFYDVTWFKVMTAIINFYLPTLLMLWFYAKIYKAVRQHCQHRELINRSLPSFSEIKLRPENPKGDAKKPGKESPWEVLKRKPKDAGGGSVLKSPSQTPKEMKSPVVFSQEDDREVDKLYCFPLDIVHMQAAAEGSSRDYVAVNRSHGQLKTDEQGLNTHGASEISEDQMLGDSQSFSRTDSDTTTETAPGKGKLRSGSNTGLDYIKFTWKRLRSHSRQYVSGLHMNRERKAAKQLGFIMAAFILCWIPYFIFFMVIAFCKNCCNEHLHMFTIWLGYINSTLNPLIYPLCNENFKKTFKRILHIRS

Mu-type opioid receptor = Mu-type opioid receptor (Homo sapiens, UniProt P35372); assay: Binding affinity to mu opioid receptor (unknown origin)
Mu-type opioid receptor, sequence (P35372 whole entry): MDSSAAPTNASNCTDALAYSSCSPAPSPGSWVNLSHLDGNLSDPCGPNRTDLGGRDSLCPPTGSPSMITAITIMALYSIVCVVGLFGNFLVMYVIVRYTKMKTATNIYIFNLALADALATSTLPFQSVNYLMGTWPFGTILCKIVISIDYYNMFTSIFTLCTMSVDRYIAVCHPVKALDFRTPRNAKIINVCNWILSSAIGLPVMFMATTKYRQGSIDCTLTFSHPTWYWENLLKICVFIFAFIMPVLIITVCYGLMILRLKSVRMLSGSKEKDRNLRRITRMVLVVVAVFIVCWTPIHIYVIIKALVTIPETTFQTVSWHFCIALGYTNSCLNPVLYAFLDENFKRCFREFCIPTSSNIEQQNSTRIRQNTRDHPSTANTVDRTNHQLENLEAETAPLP

[12] = biological target: 5-hydroxytryptamine receptor 2B (Homo sapiens) (UniProt P41595); assay: Binding affinity to 5HT2B receptor (unknown origin)
5-hydroxytryptamine receptor 2B (Homo sapiens), sequence (P41595 whole entry): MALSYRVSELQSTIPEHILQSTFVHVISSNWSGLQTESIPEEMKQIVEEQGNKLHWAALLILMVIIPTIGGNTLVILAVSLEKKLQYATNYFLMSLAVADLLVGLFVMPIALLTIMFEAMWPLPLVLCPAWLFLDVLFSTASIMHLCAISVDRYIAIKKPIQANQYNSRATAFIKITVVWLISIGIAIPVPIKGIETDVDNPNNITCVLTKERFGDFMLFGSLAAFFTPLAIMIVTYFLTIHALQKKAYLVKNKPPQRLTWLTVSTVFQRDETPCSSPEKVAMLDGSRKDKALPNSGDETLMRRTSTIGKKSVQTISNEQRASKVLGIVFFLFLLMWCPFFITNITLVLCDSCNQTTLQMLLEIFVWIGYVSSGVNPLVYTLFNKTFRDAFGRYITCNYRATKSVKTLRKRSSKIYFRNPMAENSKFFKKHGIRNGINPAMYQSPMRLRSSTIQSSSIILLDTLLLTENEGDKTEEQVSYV

[13] = Metabolic stability in mouse liver microsomes assessed as intrinsic clearance per mg protein at 1 uM measured upto 60 mins in presence of NADPH generating system by UPLC-MS/MS analysis; format: ADME, Microsome; settings: read-out: CLH
[14] = Metabolic stability in human liver microsomes assessed as intrinsic clearance per mg protein at 1 uM measured upto 60 mins in presence of NADPH generating system by UPLC-MS/MS analysis; format: ADME, Microsome; settings: read-out: CLH
[15] = Induction of motor coordination impairment in CD1 mouse assessed as latency to fall at 20 mg/kg, ip measured upto 180 mins by rotarod test; format: organism-based; settings: in vivo, 3 h
In short: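 Mice were dosed at 20 mg/kg ip, with vehicle and pregabalin groups run in the same paradigm. Latency to fall from the elevated rotating drum was recorded at 30, 120 and 180 min after administration.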

Mus musculus = assay: Analgesic activity in CD1 mouse model of capsaicin-induced mechanical hypersensitivity assessed as reduction in mechanical hypersensitivity at 20 mg/kg, ip administered 30 mins prior to capsaicin stimulation and measured after 15 mins; format: functional; set-up: scale not given: the % may be the effect or the level left; settings: time 45 min, 0.75 h
In short: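 Male CD1 mice, 8–12 per group, given 20 mg/kg ip alongside vehicle and pregabalin comparator groups. Capsaicin test read out as percentage reduction in capsaicin-induced mechanical hypersensitivity.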

CYP1A2 = CYP1A2 (Homo sapiens, UniProt P05177); assay: Inhibition of CYP1A2 (unknown origin) at 1 uM relative to control; format: ADME
In short: (§1)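 Recombinant human CYP isoforms (1A2, 2C9, 2C19, 2D6) were each tested with compound at 1 μM. Read-out is percent inhibition.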

[16] = Metabolic stability in rat liver microsomes assessed as intrinsic clearance per mg protein at 1 uM measured upto 60 mins in presence of NADPH generating system by UPLC-MS/MS analysis; format: ADME, Microsome; settings: read-out: CLH
[17] = AUC(0 to t) in CD1 mouse at 20 mg/kg, ip measured upto 24 hrs by UPLC-MS/MS analysis; format: ADME, organism-based; set-up: route intraperitoneal, dose 20 mg/kg, time <=24; settings: in vivo
[18] = Cmax in CD1 mouse at 20 mg/kg, ip measured upto 24 hrs by UPLC-MS/MS analysis; format: ADME, organism-based; set-up: route intraperitoneal, dose 20 mg/kg, time <=24; settings: in vivo
In short: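 Male CD1 mice given a single ip dose of 20 mg/kg. Cmax was taken from the plasma concentration profile.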

[19] = Efflux ratio of permeability in human Caco2 cells; format: ADME, cell-based; settings: Caco-2
CYP2C19 = CYP2C19 (Homo sapiens, UniProt P33261); assay: Inhibition of CYP2C19 (unknown origin) at 1 uM relative to control; format: ADME; in short: as §1
CYP2C9 = CYP2C9 (Homo sapiens, UniProt P11712); assay: Inhibition of CYP2C9 (unknown origin) at 1 uM relative to control; format: ADME; in short: as §1
[20] = Lipophilicity, logD of compound at pH 7.4; format: physicochemical; settings: buffer
[21] = Permeability of compound in human Caco2 cells; format: ADME, cell-based; settings: Caco-2, read-out: permeability
CYP2D6 = CYP2D6 (Homo sapiens, UniProt P10635); assay: Inhibition of CYP2D6 (unknown origin) at 1 uM relative to control; format: ADME; in short: as §1
[22] = biological target: Voltage-gated inwardly rectifying potassium channel KCNH2 (Homo sapiens, UniProt Q12809); assay: Inhibition of human ERG
[23] = Lipophilicity, logP of compound; format: physicochemical; settings: octanol/water
[24] = biological target: T1, Voltage-dependent calcium channel subunit alpha-2/delta-1; assay: Displacement of [3H]-gabapentin from human Cav alpha2delta1 expressed in CHO-K1 cell membranes at 10 uM incubated for 60 mins by scintillation counting method relative to control; settings: Membrane
In short: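 Human α2δ-1-enriched membranes from CHO-K1 cells stably expressing human Cav2.2/β3/α2δ1. Test compound at 10 μM competes with [3H]-gabapentin radioligand, and percent inhibition of specific binding is recorded. Compounds exceeding 50% inhibition go on to Ki determination, with Ki values given as the mean of two determinations.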

Structure (SMILES) | Ki [1] [nM] | inhibition at 0.5 h, 1 µM (CYP3A4) [%] | other results
CCC(c1nc2ccccc2c(=O)n1CCOC)N1CCNCC1 (stereo not drawn) | 1810 | 37 | 
CCC[C@H](c1nc2ccc(Br)cc2c(=O)n1CC)N1CCN[C@H](C)C1 | 16 | 51 | Activity [2]: Active; Activity [3]: Active; Activity [4]: Active; Activity [5]: Active; Activity [6]: Active; Activity [7]: Active; Activity [8]: Active; Activity [9]: Active; Activity [10]: Active; Activity [11]: Active; Activity (Mu-type opioid receptor): Active; Activity [12]: Active
CCC[C@H](c1nc2ccc(Br)cc2c(=O)n1CC)N1C[C@@H](C)N[C@@H](C)C1 | 8 | 94 | 
CCC[C@H](c1nc2ccncc2c(=O)n1CC)N1CCN[C@H](C)C1 | 6 | 46 | microsomal CLint at 1 µM [13]: 4.1 µL/min/mg; microsomal CLint at 1 µM [14]: 2.6 µL/min/mg; Activity [15]: Non-Toxic; Activity (Mus musculus): 69%; inhibition at 1 µM (CYP1A2): < 50%; microsomal CLint at 1 µM [16]: 3.9 µL/min/mg; AUC(0-t) at 24 h [17]: 8050 ng·h/mL; Cmax [18]: 3070 ng/mL; efflux ratio [19]: 5.4; inhibition at 1 µM (CYP2C19): < 50%; inhibition at 1 µM (CYP2C9): < 50%; logD [20]: 0.49; Papp [21]: 4.3 ×10⁻⁶ cm/s; inhibition at 1 µM (CYP2D6): < 50%; IC50 [22]: > 10000 nM; logP [23]: 2.22
CCC[C@@H](c1nc2ccc(Br)cc2c(=O)n1CC)N1CCN[C@H](C)C1 | > 1000 | 21 | 
COCCn1c(C(C)N2CCNCC2)nc2ccccc2c1=O (stereo not drawn) | 4900 | 0 | 
CC(C)C[C@H](CN)CC(=O)O [PREGABALIN] |  | 43 | Activity [15]: Toxic; Activity (Mus musculus): 34%
CCC[C@H](c1nc2ccc(Br)cc2c(=O)n1CC)N1CCN[C@@H](CC)C1 | 123 | 97 | 
CCC[C@H](c1nc2ccc(Br)cc2c(=O)n1CC)N1CCN[C@@H](C)C1 | 91 | 73 | Activity [2]: Active; Activity [3]: Active; Activity [4]: Active; Activity [5]: Active; Activity [6]: Active; Activity [7]: Active; Activity [8]: Active; Activity [9]: Active; Activity [10]: Active; Activity [11]: Active; Ki (Mu-type opioid receptor): 157 nM; Activity [12]: Active
CCCC(c1nc2ccccc2c(=O)n1CCOC)N1C[C@@H](C)N[C@@H](C)C1 (stereo partly drawn) | 241 | 94 | 
CCCC(c1nc2ccccc2c(=O)n1C)N1C[C@@H](C)N[C@@H](C)C1 (stereo partly drawn) | 73 | 80 | 
CCC(c1nc2ccccc2c(=O)n1CCCOC)N1C[C@@H](C)N[C@@H](C)C1 (stereo partly drawn) | > 10000 |  | inhibition [24]: < 50%
CCCC(c1nc2ccccc2c(=O)n1Cc1ccco1)N1C[C@@H](C)N[C@@H](C)C1 (stereo partly drawn) | 230 | 99 | 
CCCC(c1nc2ccccc2c(=O)n1CC)N1C[C@@H](C)N[C@@H](C)C1 (stereo partly drawn) | 36 | 85 | 
CCCC(c1nc2ccc(Br)cc2c(=O)n1CC)N1CCNCC1 (stereo not drawn) | 76 | 65 | 
CCC[C@@H](c1nc2ccc(Br)cc2c(=O)n1CC)N1CCN[C@@H](C)C1 | 479 | 33 | 
CCCC(c1nc2cccc(Br)c2c(=O)n1CC)N1C[C@@H](C)N[C@@H](C)C1 (stereo partly drawn) | 66 | 95 | 
CCCC(c1nc2ccc(-c3ccncc3)cc2c(=O)n1CC)N1C[C@@H](C)N[C@@H](C)C1 (stereo partly drawn) | 38 | 92 | 

Structure (SMILES) | Ki [1] [nM] | inhibition at 0.5 h, 1 µM (CYP3A4) [%] | other results
COCCn1c(CN2CCNCC2)nc2ccccc2c1=O | > 10000 | 6 | inhibition [24]: < 50%
CCCC(c1nc2ccc(NCC)cc2c(=O)n1CC)N1C[C@@H](C)N[C@@H](C)C1 (stereo partly drawn) | 44 | 69 | 
CCCC(c1nc2ccc(C#N)cc2c(=O)n1CC)N1C[C@@H](C)N[C@@H](C)C1 (stereo partly drawn) | 288 | 70 | 
CCC[C@@H](c1nc2ccncc2c(=O)n1CC)N1CCN[C@@H](C)C1 | > 1000 | 44 | 
CCC(c1nc2ccccc2c(=O)n1CCOC)N1C[C@@H](C)N[C@@H](C)C1 (stereo partly drawn) | 761 | 86 | 
CCCC(c1nc2ccc(Br)cc2c(=O)n1CC)N1CCC(NC)CC1 (stereo not drawn) | 436 | 83 | 
CCCCC(c1nc2ccccc2c(=O)n1CCOC)N1C[C@@H](C)N[C@@H](C)C1 (stereo partly drawn) | 1340 | 97 | 
COCCn1c(C(CC2CC2)N2C[C@@H](C)N[C@@H](C)C2)nc2ccccc2c1=O (stereo partly drawn) | 413 | 94 | 
CCCC(c1nc2ccccc2c(=O)n1Cc1ccccc1)N1C[C@@H](C)N[C@@H](C)C1 (stereo partly drawn) | 4820 | 98 | 
CCCC(c1nc2ccc(Br)cc2c(=O)n1CC)N1C[C@@H](C)N[C@@H](C)C1 (stereo partly drawn) | 16 | 95 | 
CCC[C@@H](c1nc2ccc(Br)cc2c(=O)n1CC)N1C[C@@H](C)N[C@@H](C)C1 | 2900 | 88 | 
CCCC(c1nc2cc(-c3ccncc3)ccc2c(=O)n1CC)N1C[C@@H](C)N[C@@H](C)C1 (stereo partly drawn) | 18 | 97 | 
CCC[C@H](c1nc2ccc(Br)cc2c(=O)n1CC)N1CCNC(C)(C)C1 | 1580 | 72 | 
CCC[C@H](c1nc2ccncc2c(=O)n1CC)N1CCN[C@@H](C)C1 | 27 | 56 | 
CCCC(c1nc2c(Br)cccc2c(=O)n1CC)N1C[C@@H](C)N[C@@H](C)C1 (stereo partly drawn) | > 1000 |  | 
CCCC(c1nc2cc(Br)ccc2c(=O)n1CC)N1C[C@@H](C)N[C@@H](C)C1 (stereo partly drawn) | 15 | 97 | 
CCCC(c1nc2ccccc2c(=O)n1CCOC)N1CCNCC1 (stereo not drawn) | 638 | 67 | 
CCC[C@@H](c1nc2ccncc2c(=O)n1CC)N1CCN[C@H](C)C1 | > 1000 | 15 | 
